# Test results from paper PMC10433355 (ACS Omega, 2023).
# System: B16F1
# Assay: MTS assay, melanoma B16F1
# Type: cell-based
# Conditions: Mus musculus, B16-F1, 72 h, read-out: IC50 B16F1
# Procedure, shortened: (§1)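 Cells grown in RPMI 1640 with 10% FBS, 1% penicillin/streptomycin and 1% L-glutamine, trypsinised and counted by hemocytometer. Seeded at 1 × 10^3 cells/well and left 24 h at 37 °C. Test compound added at 300, 100, 50 and 10 µM for 72 h at 37 °C, then removed. […] Triplicate, mean ± SD.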
row,IC50 [µM],SMILES
1,> 300,"COc1cccc(-c2nc(C)c(C(=O)Nc3ccc(SC)cc3)s2)c1 [2e, 2-(3-Methoxyphenyl)-4-methyl-N-(4-(methylthio)phenyl)thiazole-5-carboxamide]"
2,> 300,"COc1cccc(-c2nc(C)c(C(=O)Nc3ccc(Oc4ccccc4OC)cc3)s2)c1 [2i, N-(4-(2-Methoxyphenoxy)phenyl)-2-(3-methoxyphenyl)-4-methylthiazole-5-carboxamide]"

# System: CaCo-2
# Assay: MTS assay, colorectal adenocarcinoma Caco-2
# Type: cell-based
# Conditions: Homo sapiens, Caco-2, 72 h, read-out: IC50 CaCo-2
# Procedure, shortened: as §1
row,IC50 [µM],SMILES
1,> 300,"COc1cccc(-c2nc(C)c(C(=O)Nc3ccc(SC)cc3)s2)c1 [2e, 2-(3-Methoxyphenyl)-4-methyl-N-(4-(methylthio)phenyl)thiazole-5-carboxamide]"
2,> 300,"COc1cccc(-c2nc(C)c(C(=O)Nc3ccc(Oc4ccccc4OC)cc3)s2)c1 [2i, N-(4-(2-Methoxyphenoxy)phenyl)-2-(3-methoxyphenyl)-4-methylthiazole-5-carboxamide]"

# Target: T1, human recombinant COX-2 (Homo sapiens, UniProt P35354)
# T1 sequence (P35354 18-604): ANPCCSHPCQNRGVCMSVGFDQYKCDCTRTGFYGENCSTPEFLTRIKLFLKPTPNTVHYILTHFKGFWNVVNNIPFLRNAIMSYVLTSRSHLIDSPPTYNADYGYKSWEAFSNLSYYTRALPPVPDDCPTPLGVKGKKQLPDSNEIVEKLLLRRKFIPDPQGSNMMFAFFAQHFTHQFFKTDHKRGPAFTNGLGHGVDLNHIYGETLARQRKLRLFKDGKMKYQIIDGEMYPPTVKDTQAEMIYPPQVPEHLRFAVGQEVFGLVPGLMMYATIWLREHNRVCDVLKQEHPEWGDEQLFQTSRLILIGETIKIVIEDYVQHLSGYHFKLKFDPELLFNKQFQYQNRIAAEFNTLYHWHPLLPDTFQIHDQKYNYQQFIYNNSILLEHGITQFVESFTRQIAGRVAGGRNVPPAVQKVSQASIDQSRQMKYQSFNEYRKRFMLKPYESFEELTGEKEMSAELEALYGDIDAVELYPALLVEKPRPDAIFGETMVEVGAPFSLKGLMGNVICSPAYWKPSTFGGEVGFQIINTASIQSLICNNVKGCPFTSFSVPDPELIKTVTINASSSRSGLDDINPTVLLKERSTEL
# Assay: In vitro COX-2 inhibition assay
# Type: biochemical
# Conditions: IC50 COX-1 divided by IC50 COX-2
row,SI (selectivity index / selectivity ratio),SMILES
1,0.723,"COc1cccc(-c2nc(C)c(C(=O)Nc3ccc(SC)cc3)s2)c1 [2e, 2-(3-Methoxyphenyl)-4-methyl-N-(4-(methylthio)phenyl)thiazole-5-carboxamide]"
2,0.651,"COc1cccc(-c2nc(C)c(C(=O)Nc3ccc(Oc4ccccc4OC)cc3)s2)c1 [2i, N-(4-(2-Methoxyphenoxy)phenyl)-2-(3-methoxyphenyl)-4-methylthiazole-5-carboxamide]"

# Same assay, conditions: IC50 COX-2
row,IC50 [µM],SMILES
1,2.12 ± 1.48,"COc1cccc(-c2nc(C)c(C(=O)Nc3ccc(SC)cc3)s2)c1 [2e, 2-(3-Methoxyphenyl)-4-methyl-N-(4-(methylthio)phenyl)thiazole-5-carboxamide]"
2,3.24 ± 1.11,"COc1cccc(-c2nc(C)c(C(=O)Nc3ccc(Oc4ccccc4OC)cc3)s2)c1 [2i, N-(4-(2-Methoxyphenoxy)phenyl)-2-(3-methoxyphenyl)-4-methylthiazole-5-carboxamide]"

# System: HepG2
# Assay: MTS assay, hepatocellular carcinoma HepG2
# Type: cell-based
# Conditions: Homo sapiens, HepG2, 72 h, read-out: IC50 HepG2
# Procedure, shortened: as §1
row,IC50 [µM],SMILES
1,> 300,"COc1cccc(-c2nc(C)c(C(=O)Nc3ccc(SC)cc3)s2)c1 [2e, 2-(3-Methoxyphenyl)-4-methyl-N-(4-(methylthio)phenyl)thiazole-5-carboxamide]"
2,> 300,"COc1cccc(-c2nc(C)c(C(=O)Nc3ccc(Oc4ccccc4OC)cc3)s2)c1 [2i, N-(4-(2-Methoxyphenoxy)phenyl)-2-(3-methoxyphenyl)-4-methylthiazole-5-carboxamide]"

# System: Hep3B
# Assay: MTS assay, hepatocellular carcinoma Hep3B
# Type: cell-based
# Conditions: Homo sapiens, 72 h, read-out: IC50 Hep3B
# Procedure, shortened: as §1
row,IC50 [µM],SMILES
1,202.1 ± 1.99,"COc1cccc(-c2nc(C)c(C(=O)Nc3ccc(SC)cc3)s2)c1 [2e, 2-(3-Methoxyphenyl)-4-methyl-N-(4-(methylthio)phenyl)thiazole-5-carboxamide]"
2,> 300,"COc1cccc(-c2nc(C)c(C(=O)Nc3ccc(Oc4ccccc4OC)cc3)s2)c1 [2i, N-(4-(2-Methoxyphenoxy)phenyl)-2-(3-methoxyphenyl)-4-methylthiazole-5-carboxamide]"

# System: HeLa
# Assay: MTS assay, cervical adenocarcinoma HeLa
# Type: cell-based
# Conditions: Homo sapiens, 72 h, read-out: IC50 HeLa
# Procedure, shortened: as §1
row,IC50 [µM],SMILES
1,223 ± 2.58,"COc1cccc(-c2nc(C)c(C(=O)Nc3ccc(SC)cc3)s2)c1 [2e, 2-(3-Methoxyphenyl)-4-methyl-N-(4-(methylthio)phenyl)thiazole-5-carboxamide]"
2,> 300,"COc1cccc(-c2nc(C)c(C(=O)Nc3ccc(Oc4ccccc4OC)cc3)s2)c1 [2i, N-(4-(2-Methoxyphenoxy)phenyl)-2-(3-methoxyphenyl)-4-methylthiazole-5-carboxamide]"

# System: not listed separately
# Assay: MTS cytotoxicity assay, normal cell line LX-2
# Type: cell-based
# Conditions: human, LX-2 cells (normal cell line), CC50 LX-2, normal cell line
# Procedure, shortened: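 LX-2 cells seeded at 1 × 10^3 cells/well and left 24 h at 37 °C. Exposed to test compound at 300, 100, 50 and 10 µM for 72 h at 37 °C, with 5-FU as positive control. […] Triplicate, mean ± SD.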
row,SMILES,CC50 at 72 h [µM]
1,"COc1cccc(-c2nc(C)c(C(=O)Nc3ccc(SC)cc3)s2)c1 [2e, 2-(3-Methoxyphenyl)-4-methyl-N-(4-(methylthio)phenyl)thiazole-5-carboxamide]",> 300
2,"COc1cccc(-c2nc(C)c(C(=O)Nc3ccc(Oc4ccccc4OC)cc3)s2)c1 [2i, N-(4-(2-Methoxyphenoxy)phenyl)-2-(3-methoxyphenyl)-4-methylthiazole-5-carboxamide]",> 300

# System: MCF-7
# Assay: MTS assay, breast carcinoma MCF-7
# Type: cell-based
# Conditions: Homo sapiens, MCF7, 72 h, read-out: IC50 MCF-7
# Procedure, shortened: as §1
row,IC50 [µM],SMILES
1,163 ± 2.88,"COc1cccc(-c2nc(C)c(C(=O)Nc3ccc(SC)cc3)s2)c1 [2e, 2-(3-Methoxyphenyl)-4-methyl-N-(4-(methylthio)phenyl)thiazole-5-carboxamide]"
2,> 300,"COc1cccc(-c2nc(C)c(C(=O)Nc3ccc(Oc4ccccc4OC)cc3)s2)c1 [2i, N-(4-(2-Methoxyphenoxy)phenyl)-2-(3-methoxyphenyl)-4-methylthiazole-5-carboxamide]"

# System: COLO205
# Assay: MTS assay, colon adenocarcinoma COLO205
# Type: cell-based
# Conditions: Homo sapiens, COLO 205, 72 h, read-out: IC50 COLO205
# Procedure, shortened: as §1
row,IC50 [µM],SMILES
1,> 300,"COc1cccc(-c2nc(C)c(C(=O)Nc3ccc(SC)cc3)s2)c1 [2e, 2-(3-Methoxyphenyl)-4-methyl-N-(4-(methylthio)phenyl)thiazole-5-carboxamide]"
2,> 300,"COc1cccc(-c2nc(C)c(C(=O)Nc3ccc(Oc4ccccc4OC)cc3)s2)c1 [2i, N-(4-(2-Methoxyphenoxy)phenyl)-2-(3-methoxyphenyl)-4-methylthiazole-5-carboxamide]"

# Target: T2, COX-1 (Ovis aries, UniProt P05979)
# T2 sequence (P05979 25-600): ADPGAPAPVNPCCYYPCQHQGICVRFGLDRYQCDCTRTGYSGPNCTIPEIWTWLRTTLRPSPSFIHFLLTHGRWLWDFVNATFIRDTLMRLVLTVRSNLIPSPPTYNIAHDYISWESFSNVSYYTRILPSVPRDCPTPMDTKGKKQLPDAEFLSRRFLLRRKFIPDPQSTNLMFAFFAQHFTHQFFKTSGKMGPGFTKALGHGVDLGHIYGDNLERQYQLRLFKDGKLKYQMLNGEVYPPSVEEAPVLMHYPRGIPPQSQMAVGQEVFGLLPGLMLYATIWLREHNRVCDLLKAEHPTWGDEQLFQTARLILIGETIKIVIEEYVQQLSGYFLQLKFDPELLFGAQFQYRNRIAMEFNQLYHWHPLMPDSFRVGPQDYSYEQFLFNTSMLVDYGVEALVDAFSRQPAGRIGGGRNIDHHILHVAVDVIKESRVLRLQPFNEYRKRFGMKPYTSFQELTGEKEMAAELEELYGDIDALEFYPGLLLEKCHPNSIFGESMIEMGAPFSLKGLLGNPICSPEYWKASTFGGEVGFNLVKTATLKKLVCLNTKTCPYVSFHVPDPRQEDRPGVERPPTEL
# Assay: In vitro COX-1 inhibition assay
# Type: biochemical, ovine
# Conditions: not given
row,IC50 [µM],SMILES
1,1.53 ± 0.92,"COc1cccc(-c2nc(C)c(C(=O)Nc3ccc(SC)cc3)s2)c1 [2e, 2-(3-Methoxyphenyl)-4-methyl-N-(4-(methylthio)phenyl)thiazole-5-carboxamide]"
2,2.11 ± 1.08,"COc1cccc(-c2nc(C)c(C(=O)Nc3ccc(Oc4ccccc4OC)cc3)s2)c1 [2i, N-(4-(2-Methoxyphenoxy)phenyl)-2-(3-methoxyphenyl)-4-methylthiazole-5-carboxamide]"
